Data published in ChEMBL document CHEMBL1137803, “A novel anti-HIV macrocyclic peptide from Palicourea condensata” (J Nat Prod, 2001).
Where a SMILES comes first, the peptide text is derived from it. Bridges are numbered along the chain shown (N, C = ends).

What follows are molecules tested on Human immunodeficiency virus 1 (assay: Antiviral activity against HIV1 RF infected in human CEM-SS cells assessed as inhibition of virus induced cytopathic effect by XTT assay). Conditions: Human immunodeficiency virus 1, RF.
Assay type: functional, organism-based
In short: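 HIV-1RF infection of CEM-SS, a human T-lymphoblastoid cell line, in vitro; inhibition of virus-induced cytopathic effects read out and reported as EC50 in µM.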
`CC[C@H](C)[C@@H]1NC(=O)[C@@H]2CSSC[C@@H]3NC(=O)[C@H](C(C)C)NC(=O)[C@H](CCCCN)NC(=O)[C@H](CC(N)=O)NC(=O)[C@H](CCCCN)NC(=O)[C@@H]4CSSC[C@H](NC(=O)[C@H](CO)NC(=O)[C@H](CCC(=O)O)NC(=O)CNC(=O)[C@H](CSSC[C@H](NC(=O)CNC(=O)[C@H](CC(C)C)NC(=O)[C@H](C)NC(=O)[C@H](C)NC(=O)[C@H](CO)NC1=O)C(=O)N[C@@H](CO)C(=O)N4)NC(=O)[C@@H]1CCCN1C(=O)[C@H]([C@@H](C)CC)NC(=O)CNC(=O)[C@H](CC(N)=O)NC(=O)[C@H](CCCNC(=N)N)NC(=O)[C@H](Cc1ccc(O)cc1)NC3=O)C(=O)N[C@@H](C(C)C)C(=O)N[C@@H](Cc1c[nH]c3ccccc13)C(=O)N[C@@H]([C@@H](C)CC)C(=O)N1CCC[C@H]1C(=O)N2` [CIRCULIN A] (cyclo(AALGCSCKNKVCYRNGIPCGESCVWIPCIS); disulfide 5-19, 7-23, 12-28) showed an EC50 of 50 nM. `CC[C@H](C)[C@@H]1NC(=O)[C@@H]2CSSC[C@@H]3NC(=O)[C@H](C(C)C)NC(=O)[C@H](CCCCN)NC(=O)[C@H](CC(N)=O)NC(=O)[C@H](CCCCN)NC(=O)[C@@H]4CSSC[C@H](NC(=O)[C@H](CO)NC(=O)[C@H](CCC(=O)O)NC(=O)CNC(=O)[C@H](CSSC[C@H](NC(=O)CNC(=O)[C@H](CC(C)C)NC(=O)[C@H](CC(C)C)NC(=O)[C@H]([C@@H](C)O)NC(=O)[C@H](CO)NC1=O)C(=O)N[C@@H](CO)C(=O)N4)NC(=O)[C@@H]1CCCN1C(=O)[C@H]([C@@H](C)CC)NC(=O)[C@H](C(C)C)NC(=O)CNC(=O)[C@H](CC(N)=O)NC(=O)[C@H](CCCNC(=N)N)NC(=O)[C@H](Cc1ccc(O)cc1)NC3=O)C(=O)N[C@@H](C(C)C)C(=O)N[C@@H](Cc1ccccc1)C(=O)N[C@@H]([C@@H](C)CC)C(=O)N1CCC[C@H]1C(=O)N2` [CIRCULIN B] (cyclo(CGESCVFIPCISTLLGCSCKNKVCYRNGVIP); disulfide 1-17, 5-19, 10-24) gave an EC50 of 50 nM. For `CC[C@H](C)[C@@H]1NC(=O)[C@@H]2CSSC[C@@H]3NC(=O)[C@H](C(C)C)NC(=O)[C@H](CCCCN)NC(=O)[C@H](CO)NC(=O)[C@H](CCCCN)NC(=O)[C@@H]4CSSC[C@H](NC(=O)[C@H](CO)NC(=O)[C@H](CCC(=O)O)NC(=O)CNC(=O)[C@H](CSSC[C@H](NC(=O)CNC(=O)[C@H](C)NC(=O)[C@H](C(C)C)NC(=O)[C@H](CO)NC(=O)[C@H]([C@@H](C)O)NC1=O)C(=O)N[C@@H](CO)C(=O)N4)NC(=O)[C@@H]1CCCN1C(=O)[C@H]([C@@H](C)CC)NC(=O)CNC(=O)[C@H](CC(N)=O)NC(=O)[C@H](CCCNC(=N)N)NC(=O)[C@H](Cc1ccc(O)cc1)NC3=O)C(=O)N[C@@H](C(C)C)C(=O)N[C@@H](Cc1ccccc1)C(=O)N[C@@H]([C@@H](C)CC)C(=O)N1CCC[C@H]1C(=O)N2` [CIRCULIN C] (cyclo(AGCSCKSKVCYRNGIPCGESCVFIPCITSV); disulfide 3-17, 5-21, 10-26), the EC50 was 50 nM. Work on `CC[C@H](C)[C@@H]1NC(=O)[C@H](CO)NC(=O)[C@H]([C@@H](C)O)NC(=O)[C@H](Cc2ccc(O)cc2)NC(=O)[C@@H]2CSSC[C@@H]3NC(=O)[C@H](C(C)C)NC(=O)[C@H](CCCCN)NC(=O)[C@H](CC(N)=O)NC(=O)[C@H](CCC(=O)O)NC(=O)[C@@H]4CSSC[C@H](NC(=O)[C@H](CO)NC(=O)[C@H](CCC(=O)O)NC(=O)CNC(=O)[C@H](CSSC[C@H](NC(=O)[C@H](CC(N)=O)NC(=O)[C@H](Cc5ccccc5)NC1=O)C(=O)N[C@@H](CCCCN)C(=O)N4)NC(=O)[C@@H]1CCCN1C(=O)[C@H]([C@@H](C)CC)NC(=O)[C@H](CCCCN)NC(=O)[C@H](CC(=O)O)NC(=O)[C@H](Cc1cnc[nH]1)NC(=O)[C@H](Cc1ccc(O)cc1)NC3=O)C(=O)N[C@@H](C(C)C)C(=O)N[C@@H](Cc1c[nH]c3ccccc13)C(=O)N[C@@H]([C@@H](C)CC)C(=O)N1CCC[C@H]1C(=O)N2` [CIRCULIN D] (cyclo(CENKVCYHDKIPCGESCVWIPCYTSIFNCK); disulfide 1-17, 6-22, 13-29) yielded an EC50 of 50 nM. `CC[C@H](C)[C@@H]1NC(=O)[C@H](CCCCN)NC(=O)[C@H](CC(=O)O)NC(=O)[C@H](Cc2cnc[nH]2)NC(=O)[C@H](Cc2ccc(O)cc2)NC(=O)[C@@H]2CSSC[C@@H]3NC(=O)[C@@H]4CCCN4C(=O)[C@H]([C@@H](C)CC)NC(=O)[C@H](Cc4c[nH]c5ccccc45)NC(=O)[C@H](C(C)C)NC(=O)[C@@H]4CSSC[C@H](NC(=O)[C@H](CCCCN)NC(=O)[C@H](CSSC[C@H](NC(=O)[C@@H]5CCCN5C1=O)C(=O)NCC(=O)N[C@@H](CCC(=O)O)C(=O)N[C@@H](CO)C(=O)N4)NC(=O)[C@H](CC(N)=O)NC(=O)[C@H](Cc1ccccc1)NC(=O)[C@H](C(C)C)NC(=O)[C@H](CO)NC(=O)[C@H]([C@@H](C)O)NC(=O)[C@H](CC(C)C)NC3=O)C(=O)N[C@@H](CCC(=O)O)C(=O)N[C@@H](CC(N)=O)C(=O)N[C@@H](CCCCN)C(=O)N[C@@H](C(C)C)C(=O)N2` [CIRCULIN E] (cyclo(CENKVCYHDKIPCGESCVWIPCLTSVFNCK); disulfide 1-17, 6-22, 13-29) showed an EC50 of 50 nM. In the case of `CC[C@H](C)[C@@H]1NC(=O)[C@H](C)NC(=O)[C@H](C)NC(=O)[C@H](CO)NC(=O)[C@H]([C@@H](C)CC)NC(=O)[C@@H]2CSSC[C@@H]3NC(=O)[C@H](C(C)C)NC(=O)[C@H](CCCCN)NC(=O)[C@H](CC(N)=O)NC(=O)[C@H](CCCCN)NC(=O)[C@@H]4CSSC[C@H](NC(=O)[C@H](CO)NC(=O)[C@H](CCC(=O)O)NC(=O)CNC(=O)[C@H](CSSC[C@H](NC(=O)CNC1=O)C(=O)N[C@@H](CO)C(=O)N4)NC(=O)[C@@H]1CCCN1C(=O)[C@H]([C@@H](C)CC)NC(=O)[C@H](C)NC(=O)[C@H](CCCNC(=N)N)NC(=O)[C@H](Cc1ccc(O)cc1)NC3=O)C(=O)N[C@@H](C(C)C)C(=O)N[C@@H](Cc1c[nH]c3ccccc13)C(=O)N[C@@H]([C@@H](C)CC)C(=O)N1CCC[C@H]1C(=O)N2` [CIRCULIN F] (cyclo(AAIGCSCKNKVCYRAIPCGESCVWIPCIS); disulfide 5-18, 7-22, 12-27), the EC50 is reported as 50 nM. `CC[C@H](C)[C@@H]1NC(=O)[C@H](C)NC(=O)[C@H](C)NC(=O)[C@H](CO)NC(=O)[C@H]([C@@H](C)CC)NC(=O)[C@@H]2CSSC[C@@H]3NC(=O)[C@H](C(C)C)NC(=O)[C@H](CCCCN)NC(=O)[C@H](CC(N)=O)NC(=O)[C@H](CCCCN)NC(=O)[C@@H]4CSSC[C@H](NC(=O)[C@H](CO)NC(=O)[C@H](CCC(=O)O)NC(=O)CNC(=O)[C@H](CSSC[C@H](NC(=O)CNC1=O)C(=O)N[C@@H](CO)C(=O)N4)NC(=O)[C@@H]1CCCN1C(=O)[C@H]([C@@H](C)CC)NC(=O)[C@H](C(C)C)NC(=O)CNC(=O)[C@H](CC(N)=O)NC(=O)[C@H](CCCNC(=N)N)NC(=O)[C@H](Cc1ccc(O)cc1)NC3=O)C(=O)N[C@@H](C(C)C)C(=O)N[C@@H](Cc1ccccc1)C(=O)N[C@@H]([C@@H](C)CC)C(=O)N1CCC[C@H]1C(=O)N2` [CYCLOVIOLIN A] (cyclo(AAIGCSCKNKVCYRNGVIPCGESCVFIPCIS); disulfide 5-20, 7-24, 12-29) showed an EC50 of 50 nM. `CC(C)C[C@@H]1NC(=O)[C@H](C(C)C)NC(=O)[C@H](Cc2ccc(O)cc2)NC(=O)[C@@H]2CSSC[C@@H]3NC(=O)[C@H]([C@@H](C)O)NC(=O)[C@@H]4CSSC[C@H](NC(=O)[C@H](C)NC(=O)[C@H]([C@@H](C)O)NC(=O)CNC(=O)[C@H](CC(N)=O)NC(=O)[C@H](CCCCN)NC(=O)[C@H](Cc5ccccc5)NC(=O)[C@H](CSSC[C@H](NC(=O)[C@@H]5CCCN5C1=O)C(=O)N[C@@H](Cc1ccccc1)C(=O)N[C@@H]([C@@H](C)O)C(=O)N[C@@H](C(C)C)C(=O)NCC(=O)N4)NC(=O)[C@H](CCC(N)=O)NC(=O)[C@H](CO)NC(=O)[C@H](CO)NC(=O)[C@H]([C@@H](C)O)NC3=O)C(=O)NCC(=O)N[C@@H](CCC(=O)O)C(=O)N[C@@H](CO)C(=O)N2` [CYCLOVIOLIN B] (cyclo(ACGESCYVLPCFTVGCTCTSSQCFKNGT); disulfide 2-16, 6-18, 11-23) showed an EC50 of 50 nM. `CC[C@H](C)[C@@H]1NC(=O)CNC(=O)[C@H](CC(N)=O)NC(=O)[C@H](CCCNC(=N)N)NC(=O)[C@H](Cc2ccc(O)cc2)NC(=O)[C@@H]2CSSC[C@@H]3NC(=O)[C@@H]4CCCN4C(=O)[C@H]([C@@H](C)CC)NC(=O)[C@H](Cc4ccccc4)NC(=O)[C@H](C(C)C)NC(=O)[C@@H]4CSSC[C@H](NC(=O)[C@H](CO)NC(=O)[C@H](CSSC[C@H](NC(=O)[C@@H]5CCCN5C1=O)C(=O)NCC(=O)N[C@@H](CCC(=O)O)C(=O)N[C@@H](CO)C(=O)N4)NC(=O)CNC(=O)[C@H](C)NC(=O)[C@H](C(C)C)NC(=O)[C@H]([C@@H](C)O)NC(=O)[C@H]([C@@H](C)O)NC(=O)[C@H](CC(C)C)NC3=O)C(=O)N[C@@H](CCCCN)C(=O)N[C@@H](CC(N)=O)C(=O)N[C@@H](CCCCN)C(=O)N[C@@H](C(C)C)C(=O)N2` [CYCLOVIOLIN C] (cyclo(AGCSCKNKVCYRNGIPCGESCVFIPCLTTV); disulfide 3-17, 5-21, 10-26) was tested, and the EC50 was 50 nM. `CC[C@H](C)[C@@H]1NC(=O)[C@H](C)NC(=O)[C@H](C)NC(=O)[C@H](CO)NC(=O)[C@H]([C@@H](C)CC)NC(=O)[C@@H]2CSSC[C@@H]3NC(=O)[C@H](C(C)C)NC(=O)[C@H](CCCCN)NC(=O)[C@H](CC(N)=O)NC(=O)[C@H](CCCCN)NC(=O)[C@@H]4CSSC[C@H](NC(=O)[C@H](CO)NC(=O)[C@H](CCC(=O)O)NC(=O)CNC(=O)[C@H](CSSC[C@H](NC(=O)CNC1=O)C(=O)N[C@@H](CO)C(=O)N4)NC(=O)[C@@H]1CCCN1C(=O)[C@H](Cc1ccccc1)NC(=O)CNC(=O)[C@H](CC(N)=O)NC(=O)[C@H](CCCNC(=N)N)NC(=O)[C@H](Cc1ccc(O)cc1)NC3=O)C(=O)N[C@@H](C(C)C)C(=O)N[C@@H](Cc1ccccc1)C(=O)N[C@@H]([C@@H](C)CC)C(=O)N1CCC[C@H]1C(=O)N2` [CYCLOVIOLIN D] (cyclo(AAIGCSCKNKVCYRNGFPCGESCVFIPCIS); disulfide 5-19, 7-23, 12-28) gave an EC50 of 50 nM.
